Laboratory results reported in ChEMBL document CHEMBL1154198, “Chemical genetics of Plasmodium falciparum” (Nature, 2010).

Key:
[1] = tested on: Plasmodium falciparum; assay: ST_JUDE: Cytotoxicity against Plasmodium falciparum 3D7; format: functional, organism-based
Outline: (§1)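 Asexual P. falciparum grown in human erythrocytes, exposed to compounds for 72 h, and growth read as the DNA quantity in treated versus control cultures. Dose-response run at 12 concentrations from 10 μM to 5 nM.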

[2] = ST_JUDE: Cytotoxicity using luciferase to measure ATP as an indicator of the viability of human foreskin fibroblast cells (BJ); format: toxicity, cell-based
[3] = tested on: Plasmodium falciparum; assay: ST_JUDE: Cytotoxicity against Plasmodium falciparum SB-A6; format: functional, organism-based
[4] = tested on: Plasmodium falciparum; assay: ST_JUDE: Cytotoxicity against Plasmodium falciparum W2; format: functional, organism-based
[5] = tested on: Plasmodium falciparum; assay: ST_JUDE: Cytotoxicity against Plasmodium falciparum K1; format: functional, organism-based; outline: as §1
[6] = tested on: Plasmodium falciparum; assay: ST_JUDE: Cytotoxicity against Plasmodium falciparum V1/S; format: functional, organism-based
[7] = ST_JUDE: Cytotoxicity using luciferase to measure ATP as an indicator of the viability of human epithelial hepatocellular carcinoma cells (HepG2); format: toxicity, cell-based
[8] = tested on: Trypanosoma brucei; assay: ST_JUDE: Cytotoxicity using luciferase to measure ATP as an indicator of the viability of Trypanosoma brucei; format: functional, organism-based
[9] = tested on: Plasmodium falciparum; assay: ST_JUDE: Cytotoxicity against Plasmodium falciparum D10 transfected with yeast DHOD; format: functional, organism-based
[10] = tested on: Plasmodium falciparum; assay: ST_JUDE: Plasmodium falciparum K1 EC50 (uM) as measured by SYBR green dye; format: functional, organism-based
[11] = tested on: Toxoplasma gondii; assay: ST_JUDE: Growth inhibition of to Toxoplasma gondii, in human U-2OS cells, as measured by luciferase.; format: functional, organism-based; conditions: RH, U2OS
Outline: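 T. gondii parasites engineered to express luciferase; drug sensitivity read by luminescence.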

[12] = ST_JUDE: Cytotoxicity using luciferase to measure ATP as an indicator of the viability of human Burkitt''s lymphoma lymphoblast cells (Raji); format: toxicity, cell-based
[13] = tested on: Leishmania major; assay: ST_JUDE: Cytotoxicity using Alamar Blue to measure viability of Leishmania major; format: functional, organism-based
Outline: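 L. major promastigotes; drug susceptibility read with Alamar Blue.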

[14] = tested on: Plasmodium falciparum; assay: ST_JUDE: Cytotoxicity against Plasmodium falciparum Dd2; format: functional, organism-based
[15] = ST_JUDE: Cytotoxicity using luciferase to measure ATP as an indicator of the viability of human epithelial embryonic kidney cells (HEK293); format: toxicity, cell-based
[16] = tested on: Plasmodium falciparum; assay: ST_JUDE: Plasmodium falciparum 3D7 EC50 (uM) as measured by SYBR green dye; format: functional, organism-based

EC50 [10] [µM]	EC50 [16] [µM]	Structure (SMILES)	EC50 [1] [µM]	EC50 [2] [µM]	EC50 [3] [µM]	EC50 [4] [µM]	EC50 [5] [µM]	EC50 [6] [µM]	EC50 [7] [µM]	EC50 [8] [µM]	EC50 [9] [µM]	EC50 [11] [µM]	EC50 [12] [µM]	EC50 [13] [µM]	EC50 [14] [µM]	EC50 [15] [µM]
0.496	0.545	CC(C)(C)c1cc(/N=N/C(=O)c2ccncc2)cc(C(C)(C)C)c1O	0.602	> 28.4	0.463	1.11	0.48	0.508	> 28.4	1.01	0.478	2.3	0.682	> 12.2	1.01	0.971
0.761	0.907	CCN(CC)CCn1c(=N)n(CC(O)c2ccc(Cl)c(Cl)c2)c2ccccc21 (stereo not drawn)	0.804	> 43.1	1.07	0.722	1.03	1.11	7.18	4.96	0.842	9.01	> 43.1	> 18.4	0.48	30.7
0.39	> 15	CCOC(=O)C1=C(C)N=c2s/c(=C/c3ccccc3O)c(=O)n2C1c1ccccc1 (stereo not drawn)	0.317	> 36.6	0.513	2.21	0.343	> 9.41	> 36.6	6.97	0.486	> 20.1	> 36.6	> 15.7	2.18	> 36.6

The remaining lines, values behind:

Structure (SMILES)	EC50 [10] [µM]	EC50 [16] [µM]	EC50 [1] [µM]	EC50 [2] [µM]	EC50 [3] [µM]	EC50 [4] [µM]	EC50 [5] [µM]	EC50 [6] [µM]	EC50 [7] [µM]	EC50 [8] [µM]	EC50 [9] [µM]	EC50 [11] [µM]	EC50 [12] [µM]	EC50 [13] [µM]	EC50 [14] [µM]	EC50 [15] [µM]
Oc1ccc(Cl)cc1CN1CCN(c2cccc(C(F)(F)F)c2)CC1	0.886	2.37	1.57	> 35.3	2.13	> 9.07	0.476	0.855	> 35.3	> 33.9	1.65	> 19.4	> 35.3	> 15.1	1.55	> 35.3
COc1cc(C2CC(=O)NC3=C2C(=O)CC(c2ccccc2Cl)C3)cc(Br)c1O (stereo not drawn)	0.945	1.28	1.85	> 54.2	2.45	1.06	1.91	2.73	> 54.2	16.4	1.93	> 29.7	> 54.2	> 23.2	1.91	> 54.2
CCN(CC)CCN1C(=O)c2ccccc2NC1c1ccc(Cl)cc1 (stereo not drawn)	0.526	0.578	2.18	> 42.9	2	1.95	1.67	1.14	> 42.9	> 41.1	1.87	> 23.5	> 42.9	> 18.4	1.12	> 42.9
Cc1ccc2c(c1)N(C)/C(=C/c1sc3ccccc3[n+]1CCO)S2	0.44	1.58	0.32	> 19.3	0.514	0.431	0.42	0.546	> 19.3	6.04	0.362	> 10.6	2.1	> 8.28	0.341	> 19.3
CSC(=S)N/N=C(\c1ccccc1)c1ccccn1	0.364	0.232	0.563	> 42.9	0.331	> 11	0.862	0.404	> 42.9	2.21	0.398	1.64	0.0334	> 18.4	0.0008	> 42.9
